Assay results: ChEMBL document CHEMBL1124883, “Monophosphoric acid diesters of 7 beta-hydroxycholesterol and of pyrimidine nucleosides as potential antitumor agents: synthesis and preliminary evaluation of antitumor activity” (1990)

What was measured:
[1] = The percentage of increase in life span was determined; format: functional, Mus musculus
Outline: (§1)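 Krebs II ascitic carcinoma, 1 × 10^6 cells in 0.25 mL 0.9% NaCl from donor mice with 8-10-day tumors, implanted ip into female Swiss/OF1 mice (20-25 g, six per group). Drugs were given in saline, water or aqueous suspension, 0.2 mL ip daily, starting 24 or 96 h post-implant. Saline controls.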

[2] = Evaluated for median survival time against Kreb II murine sarcoma cells in female Swiss/OF1 mice after ip administration of 80 uM/kg per day; format: functional, Mus musculus; outline: as §1
[3] = Evaluated for median survival time against Kreb II murine sarcoma cells in female Swiss/OF1 mice after ip administration of 80 umol/kg per day; format: functional, Mus musculus; outline: as §1
[4] = Evaluated for median survival time against Kreb II murine sarcoma cells in female Swiss/OF1 mice after ip administration of 84 uM/kg per day; format: functional, Mus musculus; outline: as §1
Mus musculus = species: Mus musculus; experiment: Complete recovery expressed as percent of animals surviving for more than 80 days was determined; format: functional; outline: as §1

Row | Compound | ILS [1] | Median survival time [2] | Median survival time [3] | Median survival time [4] | CR (Mus musculus)
1 | O=c1[nH]c(=O)n([C@@H]2O[C@H](CO)[C@@H](O)[C@H]2O)cc1F [5-FLUOROURIDINE] | 93% | 29 days |  |  | 
2 | CC(C)CCCC(C)[C@H]1CC[C@H]2[C@@H]3[C@@H](O)C=C4C[C@@H](O)CC[C@]4(C)[C@H]3CC[C@]12C.O=c1ccn([C@@H]2O[C@H](CO)[C@@H](O)[C@H]2O)c(=O)[nH]1 (some centres undefined) | 40% |  | 21 days |  | 
3 | CC(C)CCCC(C)[C@H]1CCC2C3C(CC[C@@]21C)[C@@]1(C)CC[C@H](O)CC1=C[C@@H]3O (stereo in doubt; form 2) [listing 1 of 2 here] | 180% |  |  | 42 days | 
4 | CC(C)CCCC(C)[C@H]1CCC2C3C(CC[C@@]21C)[C@@]1(C)CC[C@H](O)CC1=C[C@@H]3O (stereo in doubt; form 2) [listing 2 of 2 here] |  |  |  |  | 30%
5 | CC(C)CCCC(C)[C@H]1CCC2C3C(CC[C@@]21C)[C@@]1(C)CC[C@H](O)CC1=C[C@@H]3O (stereo in doubt; form 1) | 40% |  | 21 days |  | 
